Results taken from ChEMBL document CHEMBL1128732, “Synthesis and anticonvulsant activity of N-benzylpyrrolo[2,3-d]-, -pyrazolo[3,4-d]-, and -triazolo[4,5-d]pyrimidines: imidazole ring-modified analogues of 9-(2-fluorobenzyl)-6-(methylamino)-9H-purine” (J Med Chem, 1995).

What was measured:
Rattus norvegicus [1] = experiment: The compound was tested for anticonvulsant activity against maximal electroshock-induced seizures after intraperitoneal administration in rats; format: functional
In short: (§1)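 Male Wistar rats (Charles River) challenged with maximal electroshock. ED50 is the dose protecting 50% of animals against the hind limb extensor component, calculated by the Miller–Tainter method. With standard error: at least 12 animals per dose level, four doses per compound. Without standard error: three doses, six animals per point. Some compounds were given as the hydrochloride.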

Rattus norvegicus [2] = experiment: The compound was tested for anticonvulsant activity against maximal electroshock-induced seizures after peroral administration in rats; format: functional; in short: as §1
[3] = Partition coefficient (logP); format: physicochemical; settings: octanol/water
In short: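 Octanol–water partition measured with a carbonate-buffered aqueous phase adjusted to pH 10.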

[4] = pKa value of the compound; format: physicochemical

Work on `CN(C)c1ncnc2c1ccn2Cc1ccccc1F` yielded an ED50 (Rattus norvegicus [1]) of 11 mg/kg and an ED50 (Rattus norvegicus [2]) of 12 mg/kg.

With `Fc1ccccc1Cn1ccc2c(NC3CC3)ncnc21` the ED50 (Rattus norvegicus [1]; Rattus norvegicus, ip) was greater than 50 mg/kg.

Work on `CNc1ncnc2c1ccn2Cc1ccccc1F` yielded a logP [3] of 2.11, a pKa [4] of 5.56 and an ED50 (Rattus norvegicus [1]; Rattus norvegicus, ip) of 6 mg/kg. For the same compound, the ED50 (Rattus norvegicus [2]; Rattus norvegicus, po) was 12 mg/kg.

With `Nc1ncnc2c1cnn2Cc1ccccc1F` the ED50 (Rattus norvegicus [1]; Rattus norvegicus, ip) was 8 mg/kg and the ED50 (Rattus norvegicus [2]; Rattus norvegicus, po) was 14 mg/kg.

For `CNc1ncnc2c1nnn2Cc1ccccc1F`, the logP [3] was 2.05, the pKa [4] was 2.49 and the ED50 (Rattus norvegicus [1]; Rattus norvegicus, ip) was 3 mg/kg. The ED50 (Rattus norvegicus [2]; Rattus norvegicus, po) was 8 mg/kg.

Work on `CNc1ncnc2c1ncn2Cc1ccccc1F` [BW-A78U] yielded an ED50 (Rattus norvegicus [1]) of 1.7 mg/kg and an ED50 (Rattus norvegicus [2]) of 2.5 mg/kg.

`Nc1ncnc2c1ncn2Cc1ccccc1F` showed an ED50 (Rattus norvegicus [1]) of 4.5 mg/kg and an ED50 (Rattus norvegicus [2]) of 12 mg/kg.

For `Nc1ncnc2c1cnn2Cc1ccccc1`, the ED50 (Rattus norvegicus [1]; Rattus norvegicus, ip) was greater than 25 mg/kg.

`CN(C)c1ncnc2c1ccn2Cc1ccccc1` gave an ED50 (Rattus norvegicus [1]) of 15 mg/kg.

Compound `c1ccc(Cn2ccc3c(NC4CC4)ncnc32)cc1` has an ED50 (Rattus norvegicus [1]; Rattus norvegicus, ip) of 36 mg/kg.

Work on `CNc1ncnc2c1cnn2Cc1ccccc1` yielded an ED50 (Rattus norvegicus [1]; Rattus norvegicus, ip) of 7 mg/kg and an ED50 (Rattus norvegicus [2]; Rattus norvegicus, po) of 15 mg/kg.

In the case of `Nc1ncnc2c1nnn2Cc1ccccc1F`, the ED50 (Rattus norvegicus [1]; Rattus norvegicus, ip) is reported as greater than 25 mg/kg.

`CNc1ncnc2c1cnn2Cc1ccccc1F` gave a logP [3] of 1.94, a pKa [4] of 4.4 and an ED50 (Rattus norvegicus [1]; Rattus norvegicus, ip) of 6 mg/kg. The ED50 (Rattus norvegicus [2]; Rattus norvegicus, po) was 8 mg/kg.

For `O=C1NC(=O)C(c2ccccc2)(c2ccccc2)N1` [PHENYTOIN], the ED50 (Rattus norvegicus [1]) was 10 mg/kg and the ED50 (Rattus norvegicus [2]) was 20 mg/kg.
